Our source for the zone of inhibition and Activity values is ChEMBL document CHEMBL1155811, “Bioactive brominated metabolites from the Red Sea sponge Pseudoceratina arabica” (2008).

The structures appear in SMILES notation. The source made the active and inactive calls. The rule behind the calls is not given here.

Test [1] deals with Klebsiella pneumoniae. Description: Antibacterial activity against Klebsiella pneumoniae ATCC 10032 assessed as inhibition zone at 1 mg after 24 hrs by agar diffusion method. The format is functional. The note with it: ATCC 10032, 24 h, read-out: IZ. The gist of the method:
(§1)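 Agar diffusion (cup method). Each compound, 1 mg dissolved in 1 mL DMF; 100 µL of this solution was placed in cups cut in seeded agar. Plates were incubated at 37 °C for 24 h and the inhibition zone was measured.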

Test [2] relates to HCT-116. Description: Cytotoxicity against human HCT116 cells at 10 ug/mL by MTT assay. The format is functional, cell-based.
The test system of test [3] is Jejunum. In words: Parasympatholytic activity in isolated rabbit jejunum assessed as decrease in nicotine-induced intestinal contraction. It counts as functional, tissue-based. As to conditions: Oryctolagus cuniculus. An outline of the steps:
(§2)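 Isolated rabbit jejunum. Compounds in distilled H2O (1.0 mg/mL stock), used at 1/1000 and 1/100 dilutions. Normal contractions recorded first. Then 0.1 mL nicotine (1/1000 dilution) or 10 gamma acetylcholine (0.1 mL of 1/10 000 dilution) added after the compound. Change in intestinal contraction recorded.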

Test [4] has as its system Jejunum. Description: Parasympatholytic activity in isolated rabbit jejunum assessed as decrease in 10gamma-acetylcholine induced intestinal contraction. As to conditions: Oryctolagus cuniculus. It counts as functional, tissue-based. The gist of the method:
as §2

For test [5], the system named is Heart. Description: Parasympatholytic activity in isolated perfused rabbit heart assessed as decrease in nicotine-induced effect. The format is functional, tissue-based. As to conditions: Oryctolagus cuniculus. An outline of the steps:
(§3)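 Rabbit heart perfused by modified Langendorff method. Normal contractions recorded and receptors (nicotinic, muscarinic, histaminergic, adrenergic) checked. Compound added at 1/100 dilution of 1.0 mg/mL aqueous stock. Then 0.1 mL nicotine (1/1000 dilution of 1 mL/100 mL H2O) or 10 gamma acetylcholine (0.1 mL of 1/10 000 dilution of 1 g/100 mL H2O) given; change in contraction recorded.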

In test [6] the test system is Heart. In words: Parasympatholytic activity in isolated perfused rabbit heart assessed as decrease in 10gamma-acetylcholine induced effect. The format is functional, tissue-based. The note with it: Oryctolagus cuniculus. The gist of the method:
as §3

Test [7] concerns Candida albicans. In words: Antifungal activity against Candida albicans ATCC 2091 assessed as inhibition zone at 1 mg after 24 hrs by agar diffusion method. It counts as functional. As to conditions: ATCC 2091, 24 h, read-out: IZ. The gist of the method:
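Agar diffusion (cup) assay; Candida albicans ATCC 2091. Compound 1 mg dissolved in 1 mL DMF, 100 µL placed per cup; incubated 37 °C for 24 h; inhibition zone measured in mm.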

Test [8] deals with Staphylococcus aureus. Description: Antibacterial activity against Staphylococcus aureus ATCC 6538P assessed as inhibition zone at 1 mg after 24 hrs by agar diffusion method. It counts as functional. The note with it: read-out: IZ. The gist of the method: as §1
Test [9] concerns Pseudomonas aeruginosa. In words: Antibacterial activity against Pseudomonas aeruginosa ATCC 9027 assessed as inhibition zone at 1 mg after 24 hrs by agar diffusion method. As to conditions: ATCC 9027, 24 h, read-out: IZ. It counts as functional. An outline of the steps: as §1

Take `COC1=C(Br)C[C@]2(OC=C1Br)ON=C(C(=O)NCCCOc1c(Br)cc(CCN)cc1Br)[C@@H]2O` [PSAMMAPLYSIN A]: the zone of inhibition at 1000 µg/disc in [1] turned out to be 3 mm. Moreover, the Activity entry in [2] is “Not toxic”.

Regarding `NCCc1cc(Br)c(OCCCNC(=O)C(N)=O)c(Br)c1` [MOLOKA'IAKITAMIDE], the result in [3], in test [4], in test [5] and in test [6] was Active. The zone of inhibition at 1000 µg/disc in [7] was 3 mm. Moreover, the Activity result in test [2] is “Not toxic”.

For the compound `N#CC(=O)NCCCOc1c(Br)cc(CCN)cc1Br`, the Activity result in test [2] is “Not toxic”.

For the compound `CCOC(=O)c1c(O)c(O)cc(Br)c1OC` [CERATINOPHENOL A], the zone of inhibition at 1000 µg/disc in test [8] is 7 mm; in test [9], 4 mm; in test [1] it was 3 mm; in [7], 2 mm. Further, the Activity result in test [2] is “Not toxic”.

`C[N+]1=C2C=C(N)C(=O)c3[nH]cc(c32)CC1`: the Activity entry in [2] is “Not toxic”.

As to `COc1c(Br)cc(O)c(O)c1C=O`, the zone of inhibition at 1000 µg/disc in test [1] is 3 mm. In addition, the Activity result in test [2] is “Not toxic”.

Consider `NCCCOc1c(Br)cc(C(O)CN)cc1Br` (stereo not drawn), for which the Activity entry in [2] was “Not toxic”.

For `NCCCOc1c(Br)cc(CCN)cc1Br`, the result in test [3], in [4], in test [5] and in test [6] was Active. Also, in [2], the Activity entry is “Not toxic”.
